Read-outs that look alike come from different tables or passages of the source. Marks after values point to notes of the source that are not given here.
Key:
Safety and tolerability = format: in vivo, human; conditions: for TEAE leading to discontinuation: one subject
Summary of the method: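 Randomized, double-blind, placebo-controlled; cohorts of 8 (6:2) healthy adults given oral solution daily for a planned 14 days after ≥8 h fast, confined on site days −3 to 15 plus 1 follow-up day. Monitoring covered AEs, physical examination, BMI, vital signs, ECG and clinical laboratory tests. Subjects with ≥1 treatment-emergent AE counted across all subjects receiving at least one dose.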

[1] = format: in vivo, human; conditions: for half-life / AUC: human; for half-life / AUC / CL/F, mean (CV%): plasma; for half-life: oral; for AUC: po, AUCτ, mean (CV%), AUCτ = AUC24
Urine pharmacokinetics = format: in vivo, human; conditions: for Ae t, mean (CV%) / f e, mean (CV%): urine
CH24H = conditions: CH24H‐knockout mice vs wild‐type controls; cited from earlier work
[2] = healthy subjects, cited from earlier work
24HC levels in the brain = conditions: single oral administration in mice; cited from earlier work
[3] = Soticlestat total, n = 30, listed as soticlestat
[4] = soticlestat 100 mg QD oral solution, day 1
[5] = soticlestat 100 mg QD oral solution, day 14
[6] = soticlestat 300 mg QD oral solution, day 1
[7] = soticlestat 300 mg QD oral solution, day 14
[8] = soticlestat 400 mg QD oral solution, day 1
[9] = soticlestat 400 mg QD oral solution, day 14
[10] = soticlestat 600 mg QD oral solution, day 1

Compound: O=C(c1cccnc1-c1ccncc1)N1CCC(O)(Cc2ccccc2)CC1 [Soticlestat, soticlestat]
- Number of subjects (%) with TEAEs: Mild (Safety and tolerability; Soticlestat total, n = 30): 12 (40.0)
- Number of subjects (%) with TEAEs: Moderate (Safety and tolerability; Soticlestat total, n = 30): 1 (3.3)
- Number of subjects (%) with TEAEs: Not related (Safety and tolerability; Soticlestat total, n = 30): 1 (3.3)
- Number of subjects (%) with TEAEs: Related (Safety and tolerability; Soticlestat total, n = 30): 13 (43.3)
- Number of subjects (%) with TEAEs: Severe (Safety and tolerability; Soticlestat total, n = 30): 1 (3.3)
- Number of subjects (%): Deaths (Safety and tolerability; Soticlestat total, n = 30): 0
- Number of subjects (%) with TEAEs (Safety and tolerability; [3]): 14
- Number of subjects (%) with TEAEs: Related (Safety and tolerability; [3]): 13
- clinical laboratory (including hormones), vital signs, physical examination, eye examination or electrocardiographic findings (Safety and tolerability; all doses): No clinically significant findings
- liver function test results (Safety and tolerability; all doses): No subjects had abnormal liver function test results
- number of TEAE events considered related to soticlestat (Safety and tolerability; all doses): 31
- proportion of TEAEs transient and mild in intensity (Safety and tolerability; all doses): 91%
- serious AEs (Safety and tolerability; all doses): No serious AEs were reported
- proportion of TEAEs transient and mild in intensity (Safety and tolerability; all doses, listed as soticlestat): over 90%
- outcome of TEAEs (Safety and tolerability; before study exit on day 15): reversible and resolved without treatment
- TEAE leading to discontinuation (Safety and tolerability; 300 mg BID (cohort 3), study day 9): mild event of confusional state
- TEAE leading to discontinuation (Safety and tolerability; 600 mg QD (cohort 4), study day 10): severe event of acute psychosis
- total number of TEAEs reported (Safety and tolerability; subjects administered soticlestat, all doses): 45
- increase in AUCτ at steady state (accumulation ratio based on AUC) ([1]; 300 mg QD for 14 days): ~1.42 fold
- increase in C max at steady state (day 14 vs day 1) ([1]; 300 mg QD for 14 days): approximately 1.74 fold
- accumulation ratio based on AUC ([1]; 400 mg QD): 1.20
- dose proportionality of steady‐state exposure ([1]; 100‐400 mg QD, 14 days): slightly greater than dose‐proportional
- increase in single‐dose mean AUC∞ over 6‐fold dose range ([1]; day 1, 100‐600 mg): 9.35 fold
- increase in single‐dose mean C max over 6‐fold dose range ([1]; day 1, 100‐600 mg): 6.55 fold
- time‐dependent effect of PK on repeat dosing ([1]; day 1 vs day 14): not apparent
- increase in mean AUCτ over 4‐fold dose range ([1]; day 14, 100‐400 mg QD): 6.12 fold
- increase in mean C max over 4‐fold dose range ([1]; day 14, 100‐400 mg QD): 6.08 fold
- half-life ([1]; elimination half‐life, overall, as summarised in abstract): ~4 h
- half-life ([1]; mean half‐life, at 300 mg QD and 400 mg QD): ~4 h
- half-life ([1]; mean terminal elimination half‐life (t ½z), range across groups, day 1 and day 14, all doses): 3.49 to 4.83 h
- AUC ([1]; 100 mg, soticlestat 100 mg QD oral solution, day 1): 446 ng·h/mL
- AUC ([1]; 100 mg, soticlestat 100 mg QD oral solution, day 14): 458 ng·h/mL
- AUC ([1]; 300 mg, soticlestat 300 mg QD oral solution, day 1): 2030 ng·h/mL
- AUC ([1]; 300 mg, soticlestat 300 mg QD oral solution, day 14): 2690 ng·h/mL
- AUC ([1]; 400 mg, soticlestat 400 mg QD oral solution, day 1): 2500 ng·h/mL
- AUC ([1]; 400 mg, soticlestat 400 mg QD oral solution, day 14): 2800 ng·h/mL
- AUC ([1]; 600 mg, soticlestat 600 mg QD oral solution, day 1): 4180 ng·h/mL
- exposure accumulation on day 14 compared with day 1 ([1]; once‐daily dosing of 100 or 400 mg for 14 days): did not appear to result in exposure accumulation
- CL/F, mean (CV%) [1, 4]: 248 (40.4) ^c L/h
- CL/F, mean (CV%) [1, 5]: 234 (29.6) L/h
- CL/F, mean (CV%) ([1]; soticlestat 300 mg BID oral solution, day 1 after first dose): 232 (47.3) ^e L/h
- CL/F, mean (CV%) [1, 6]: 185 (47.6) L/h
- CL/F, mean (CV%) [1, 7]: 130 (43.9) L/h
- CL/F, mean (CV%) [1, 8]: 187 (38.8) L/h
- CL/F, mean (CV%) [1, 9]: 166 (44.4) L/h
- CL/F, mean (CV%) [1, 10]: 194 (57.5) L/h
- dose proportionality of systemic exposure ([1]; single doses of 100‐600 mg QD): slightly greater than dose‐proportional
- renal excretion / renal elimination (Urine pharmacokinetics; all doses): negligible
- Ae t, mean (CV%) (Urine pharmacokinetics; Ae τ = Ae 12, soticlestat 300 mg BID oral solution, day 1): 0.490 (75.9) mg
- Ae t, mean (CV%) (Urine pharmacokinetics; Ae τ = Ae 24, soticlestat 100 mg QD oral solution, day 1): 0.0900 (25.6) mg
- Ae t, mean (CV%) (Urine pharmacokinetics; Ae τ = Ae 24, soticlestat 100 mg QD oral solution, day 14): 0.0800 (30.0) mg
- Ae t, mean (CV%) (Urine pharmacokinetics; Ae τ = Ae 24, soticlestat 300 mg QD oral solution, day 1): 0.660 (84.3) mg
- Ae t, mean (CV%) (Urine pharmacokinetics; Ae τ = Ae 24, soticlestat 300 mg QD oral solution, day 14): 0.56 (83.4) mg
- Ae t, mean (CV%) (Urine pharmacokinetics; Ae τ = Ae 24, soticlestat 400 mg QD oral solution, day 1): 0.920 (47.7) mg
- Ae t, mean (CV%) (Urine pharmacokinetics; Ae τ = Ae 24, soticlestat 400 mg QD oral solution, day 14): 1.01 (31.9) mg
- Ae t, mean (CV%) (Urine pharmacokinetics; Ae τ = Ae 24, soticlestat 600 mg QD oral solution, day 1): 1.440 (74.4) mg
- f e, mean (CV%) (Urine pharmacokinetics; [4]): 0.0900 (25.6) %
- f e, mean (CV%) (Urine pharmacokinetics; [5]): 0.0800 (30.0) %
- f e, mean (CV%) (Urine pharmacokinetics; soticlestat 300 mg BID oral solution, day 1): 0.160 (75.9) %
- f e, mean (CV%) (Urine pharmacokinetics; [6]): 0.220 (84.3) %
- f e, mean (CV%) (Urine pharmacokinetics; [7]): 0.190 (83.4) %
- f e, mean (CV%) (Urine pharmacokinetics; [8]): 0.230 (47.7) %
- f e, mean (CV%) (Urine pharmacokinetics; [9]): 0.250 (31.9) %
- f e, mean (CV%) (Urine pharmacokinetics; [10]): 0.240 (74.4) %
- soticlestat distribution in the brain (CH24H): substantially lower level of soticlestat distribution in the brain than wild‐type controls
- tolerability of single doses ([2]; doses up to 1350 mg): well tolerated
- circulating levels of 24HC ([2]; single rising doses): dose‐dependent reduction
- 24HC levels in the brain (24HC levels in the brain): dose‐dependent reduction in 24HC levels in the brain
